Laboratory results published in PMC7086808 (Archives of Virology, 2009).

Legend:
[1] = tested on: Coxsackie virus B5 (CVB5); assay: MTT/CPE antiviral assay, compound treatment before virus infection; format: cell-based
Outline: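 HEp-2 cells pretreated with twofold serial dilutions in MEM for 24 h at 37°C, 5% CO2. Compound then removed and cells washed twice with PBS before challenge with 100 TCID50/0.1 ml CVB5 for 1 h. After two more washes, cells kept in test medium until CPE appeared; scored microscopically and by MTT. IC50 and TI (CC50/IC50); mean ± SD of three experiments.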

[2] = tested on: Coxsackie virus B5 (CVB5); assay: MTT/CPE antiviral assay, compound treatment after virus infection; format: cell-based; conditions: for IC50: Enterovirus B
Outline: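 Confluent HEp-2 monolayers infected with CVB5 at 100 TCID50/0.1 ml for 1 h, washed with PBS, then overlaid with twofold serial dilutions in 2% serum test medium, dosed daily. CPE scored by light microscopy and quantified by MTT (OD 540/690 nm). IC50 derived, TI = CC50/IC50; mean ± SD from three independent experiments.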

[3] = tested on: Coxsackie virus B5 (CVB5); assay: Virucidal assay; format: cell-based; conditions: Enterovirus B, B5|CVB5, HEp-2, 1 h
Outline: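 CVB5 suspension mixed with twofold serial dilutions (0.5 to 20 μg/ml) for 1 h at 37°C, then added to confluent HEp-2 cells for 1 h. Inoculum removed, cells rinsed with PBS and incubated in test medium. CPE scored by microscopy and MTT; IC50 derived as mean ± SD of three independent experiments.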

MTT cytotoxicity assay = format: cell-based; conditions: human, HEp-2 cells (uninfected)
Outline: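 HEp-2 cells seeded at 2 × 10⁴/well and grown to subconfluence, then given serial twofold dilutions in test medium with 2% serum; four uninfected wells per dilution; compound re-added daily; controls had 0.05% DMSO. Read-out: MTT (5 mg/ml in PBS, 4 h), formazan dissolved in DMSO, OD at 540/690 nm. Expressed as % of untreated; CC50 derived; dilutions in triplicate.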

CVB5 RNA = assay: Semi-quantitative detection of viral RNA by RT-PCR; format: cell-based, Coxsackie virus B5; conditions: cells treated after infection with 0.3-40 μg/ml
[4] = tested on: Coxsackie virus B5 (CVB5); assay: Coxsackie virus B5 infection in mice; format: in vivo, BALB/c mice; conditions: for mean virus yield of hearts: plaque assay
[5] = Storage stability of compound preparations; format: physicochemical; conditions: DMSO/test medium preparations; freezing and short-term storage (1 month at 4°C)
mice = conditions: single-dose oral administration; cited from earlier work
rats = conditions: single-dose oral administration; cited from earlier work
guinea pigs = conditions: single-dose oral administration; cited from earlier work
animals = conditions: cited from earlier work
[6] = cited from earlier work

CCOC(=O)c1c(CSc2ccccc2)n(C)c2cc(Br)c(O)c(CN(C)C)c12.Cl.O [Arbidol, ethyl-6-bromo-4-[(dimethylamino)-methyl]-5-hydroxy-1-methyl-2-[(phenylthio)methyl]-indole-3-carboxylate hydrochloride monohydrate]
IC50 ([1]; Enterovirus B, B5|CVB5, HEp-2): 30.3 ± 1.6 µg/mL
TI (CC50/IC50) ([1]; drug added before infection, HEp-2 cells): 2.7
IC50 ([2]; B5|CVB5, HEp-2): 6.62 ± 1.1 µg/mL
IC50 ([2]; B5|CVB5, read-out: 50% inhibitory concentration (IC50), CPE of CVB5): 2.66 to 6.62 µg/mL
TI (CC50/IC50) ([2]; drug added after infection, HEp-2 cells): 12.45
IC50 [3]: 2.66 ± 0.4 µg/mL
CC50 (MTT cytotoxicity assay): 82.1 µg/mL
ratio of CVB5 RNA to β-actin (RT-PCR) (CVB5 RNA): decreased with increasing dose
lung index vs viral control group ([4]; 25 mg/kg body weight/day p.o.): significantly lower
mean virus yield of hearts ([4]; 25 mg/kg body weight/day p.o. for 6 days): 10^3 viral plaques/heart
survival by day 30 ([4]; 25 mg/kg body weight/day p.o., eight mice per group): half of them had survived
clinical observations during the 30-day period ([4]; 50 mg/kg body weight/day p.o.): did not show abnormalities
lung index vs normal group ([4]; 50 mg/kg body weight/day p.o.): no significant difference
lung index vs viral control group ([4]; 50 mg/kg body weight/day p.o.): significantly lower
mean virus yield of hearts ([4]; 50 mg/kg body weight/day p.o. for 6 days): 10^2 viral plaques/heart
survival rate ([4]; 50 mg/kg body weight/day p.o. once a day for 6 days): significantly enhanced
body weight ([4]; 50 mg/kg body weight/day p.o., 30-day period): slight weight loss
efficacy of preparations upon storage [5]: did not appear to change
LD50 (50% lethal dose) (mice): 687 mg/kg
LD50 (50% lethal dose) (rats): 3,000 mg/kg
LD50 (50% lethal dose) (guinea pigs): 4,000 mg/kg
pathologic changes on long-term intake (animals; animals, clinical, hematological, biochemical, pathological data): did not show pathologic changes
mutagenic or teratogenic activity (animals; at therapeutic doses): no mutagenic or teratogenic activity
half-life in cultured cells [6]: about 18 h
